The source made the active and inactive calls. The rule behind the calls is not given here.
Legend:
Mus musculus [1] = assay: Neuroprotection in C57BL/6J mouse model of amyloid beta (25 to 35 residues) induced Alzheimer's disease assessed as reduction in ratio of apoptotic neuron in CA1 hippocampus region at 30 mg/kg/day, ig administered for 26 consecutive days by hematoxylin and eosin staining-based light microscopic analysis (reference value: 40.6 +/- 12.5%); format: ADME, organism-based; design: scale not given: the % may be the effect or the level left; conditions: in vivo, po
Summary of the method: (§1)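 Hippocampal CA1, CA3 and DG neurons were stained with H&E after the Aβ25-35 ICV model and 26-day intragastric dosing. Denatured cell index = denatured cells/total cells, n = 5. Values are mean ± SD, two-way ANOVA versus model.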

[2] = Hepatotoxicity in C57BL/6 mouse assessed as tissue damage up to 2000 mg/kg, ig after 14 days by microscopic analysis; format: toxicity, organism-based; conditions: in vivo, po, 336 h
Summary of the method: (§2)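 Mice given a single intragastric dose of test compound at various dosages, then observed for 14 days for death and abnormal behaviour. On day 14, animals were sacrificed and heart, liver, lungs and kidneys examined.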

Mus musculus [3] = assay: Cognition enhancement activity in amyloid beta (25 to 35 residues) induced C57BL/6J mouse model of Alzheimer's disease assessed as swimming time in effective region at 30 mg/kg/day, ig administered for 26 consecutive days by Morris water maze test (4.3 +/- 1.3 sec); format: functional
Summary of the method: (§3)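 Mice were randomized into 7 groups. All except sham got an ICV injection of Aβ25-35 (3 nmol); sham got the same volume of saline ICV. Dosing was intragastric daily for 26 days, with 0.5% CMC-Na as vehicle for sham and model. Body weight, diarrhea and emesis-like behavior were monitored.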

[4] = Antioxidant activity assessed as trolox equivalent of AAPH-induced radical scavenging activity at 10 to 20 uM preincubated for 10 mins followed by AAPH addition measured every minute for 120 mins by ORAC fluorescein assay; format: functional
Summary of the method: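 ORAC values are expressed as trolox equivalents, mean ± SD of three independent experiments.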

Mus musculus [5] = assay: Neuroprotection in amyloid beta (25 to 35 residues) induced C57BL/6J mouse model of Alzheimer's disease assessed as reduction in ratio of apoptotic neuron in DG hippocampus region at 30 mg/kg/day, ig administered for 26 consecutive days by hematoxylin and eosin staining-based light microscopic analysis (reference value: 55.8 +/- 7.2%); format: ADME, organism-based; design: scale not given: the % may be the effect or the level left; conditions: in vivo, po; summary of the method: as §1
in vitro [6] = conditions: Sprague-Dawley, rat, liver microsomes
[7] = Acute Toxicity in C57BL/6 mouse lung assessed as abnormal changes up to 2000 mg/kg, ig after 14 days by microscopic analysis; format: organism-based; conditions: in vivo, po, 336 h; summary of the method: as §2
in vitro [8] = conditions: PAMPA
Mus musculus [9] = assay: Neuroprotection in amyloid beta (25 to 35 residues) induced C57BL/6J mouse model of Alzheimer's disease assessed as reduction in ratio of apoptotic neuron in CA3 hippocampus region at 30 mg/kg/day, ig administered for 26 consecutive days by hematoxylin and eosin staining-based light microscopic analysis (reference value: 80.2 +/- 8.6%); format: ADME, organism-based; design: scale not given: the % may be the effect or the level left; conditions: in vivo, po; summary of the method: as §1
[10] = Nephrotoxicity in C57BL/6 mouse assessed as tissue damage up to 2000 mg/kg, ig after 14 days by microscopic analysis; format: toxicity, organism-based; conditions: in vivo, po, 336 h; summary of the method: as §2
[11] = Metal chelating activity of the compound assessed as formation of cupric-compound complex at 50 uM after 30 mins by UV-vis spectrophotometric analysis
Summary of the method: (§4)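 UV-vis absorption spectra of compound (50 µM) were recorded in HEPES buffer alone and with 50 µM CuSO4, ZnCl2, FeSO4 or FeCl3, and spectral changes were assessed.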

SH-SY5Y [12] = assay: Cytotoxicity against human SH-SY5Y cells assessed as effect on cell viability at 10 uM after 24 hrs by MTT assay; format: cell-based
Summary of the method: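 SH-SY5Y viability was measured by MTT after exposure to compounds at 10 µM. Results are percent of vehicle control from three independent experiments.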

[13] = Metal chelating activity of the compound assessed as formation of ferric-compound complex at 50 uM after 30 mins by UV-vis spectrophotometric analysis; summary of the method: as §4
SH-SY5Y [14] = assay: Antioxidant activity in human SH-SY5Y cells assessed as inhibition of t-BuOOH-induced intracellular oxidative stress by measuring ROS level preincubated for 24 hrs followed by t-BuOOH addition and measured after 30 mins by DCFH-DA dye-based fluorescence assay; format: functional, cell-based
Mus musculus [15] = assay: Cognition enhancement activity in amyloid beta (25 to 35 residues) induced C57BL/6J mouse model of Alzheimer's disease assessed as swimming speed at 30 mg/kg/day, ig administered for 26 consecutive days by Morris water maze test (reference value: 15.6 +/- 2.4 cm/sec); format: functional; summary of the method: as §3
[16] = Acute Toxicity in C57BL/6 mouse assessed as mouse mortality up to 2000 mg/kg, ig measured over 14 days; format: organism-based; conditions: in vivo, po, 336 h; summary of the method: as §2
[17] = Metal chelating activity of the compound assessed as formation of ferrous-compound complex at 50 uM after 30 mins by UV-vis spectrophotometric analysis; summary of the method: as §4
[18] = Metal chelating activity of the compound assessed as formation of zinc-compound complex at 50 uM after 30 mins by UV-vis spectrophotometric analysis; summary of the method: as §4
Mus musculus [19] = assay: Cognition enhancement activity in amyloid beta (25 to 35 residues) induced C57BL/6J mouse model of Alzheimer's disease assessed as swimming path length in virtual platform at 30 mg/kg/day, ig administered for 26 consecutive days by Morris water maze test (10.2 +/- 3.2 cm); format: functional; summary of the method: as §3
Mus musculus [20] = assay: Cognition enhancement activity in amyloid beta (25 to 35 residues) induced C57BL/6J mouse model of Alzheimer's disease assessed as increase in number of virtual platform crossing at 30 mg/kg/day, ig administered for 26 consecutive days by Morris water maze test; format: functional, organism-based; summary of the method: as §3
Mus musculus [21] = assay: Cognition enhancement activity in amyloid beta (25 to 35 residues) induced C57BL/6J mouse model of Alzheimer's disease assessed as decrease in escape latancy at 30 mg/kg/day, ig administered for 26 consecutive days by Morris water maze test; format: functional, organism-based; summary of the method: as §3
[22] = Cardiotoxicity in C57BL/6 mouse assessed as abnormal changes up to 2000 mg/kg, ig after 14 days by microscopic analysis; format: toxicity, organism-based; conditions: in vivo, po, 336 h; summary of the method: as §2
[23] = Toxicity in amyloid beta (25 to 35 residues) induced C57BL/6J mouse model of Alzheimer's disease assessed as diarrhea at 30 mg/kg/day, ig administered for 26 consecutive days; format: organism-based; conditions: in vivo, po; summary of the method: as §3
[24] = Acute Toxicity in C57BL/6 mouse assessed as abnormal behavior up to 2000 mg/kg, ig measured over 14 days; format: organism-based; conditions: in vivo, po, 336 h; summary of the method: as §2
[25] = Hepatotoxicity in C57BL/6 mouse assessed as abnormal changes up to 2000 mg/kg, ig after 14 days by microscopic analysis; format: toxicity, organism-based; conditions: in vivo, po, 336 h; summary of the method: as §2
[26] = Drug metabolism in Sprague-Dawley rat liver microsomes assessed as metabolic rate up to 180 mins in presence of NADPH by UV-based LC-MS/MS analysis; format: ADME, Microsome; conditions: 3 h
[27] = Acute Toxicity in C57BL/6 mouse up to 2000 mg/kg, ig measured every 14 days; format: organism-based; conditions: in vivo, po, 336 h; summary of the method: as §2
[28] = Metal chelating activity assessed as inhibition of Cu(II)/ascorbate-induced ROS production by measuring […] level at 10 uM by fluorescence assay
Summary of the method: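 A Cu-ascorbate redox system in PBS (pH 7.4) at 37 °C, with Cu(II) 5 µM, ascorbate 150 µM and coumarin-3-carboxylic acid 50 µM as the hydroxyl radical trap. Compound was pre-incubated 10 min before ascorbate was added. Fluorescence of 7-hydroxy-CCA (ex 395, em 450 nm) was read every 30 s for 15 min.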

[29] = Toxicity in amyloid beta (25 to 35 residues) induced C57BL/6J mouse model of Alzheimer's disease assessed as loss of body weight at 30 mg/kg/day, ig administered for 26 consecutive days; format: organism-based; conditions: in vivo, po; summary of the method: as §3
[30] = target: 3',5'-cyclic-AMP phosphodiesterase 4D (Homo sapiens, UniProt Q08499); assay: Inhibition of human PDE4D2 (86 to 413 residues) catalytic domain using [3H]-cAMP as substrate after 15 mins by liquid scintillation counting method
[31] = Toxicity in amyloid beta (25 to 35 residues) induced C57BL/6J mouse model of Alzheimer's disease assessed as emesis at 30 mg/kg/day, ig administered for 26 consecutive days; format: organism-based; conditions: in vivo, po; summary of the method: as §3
[32] = Metal chelating activity assessed as inhibition of Cu(II)-induced amyloid beta (1 to 42 residues) aggregation at 25 uM after 24 hrs by TEM assay
Summary of the method: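 Samples were prepared as for the ThT assay. 10 µL aliquots were applied to carbon-coated copper grids for 2 min, then stained with 3% phosphotungstic acid for 2 min and imaged by transmission electron microscopy.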

[33] = Cardiotoxicity in C57BL/6 mouse assessed as tissue damage up to 2000 mg/kg, ig after 14 days by microscopic analysis; format: toxicity, organism-based; conditions: in vivo, po, 336 h; summary of the method: as §2
[34] = Nephrotoxicity in C57BL/6 mouse assessed as abnormal changes up to 2000 mg/kg, ig after 14 days by microscopic analysis; format: toxicity, organism-based; conditions: in vivo, po, 336 h; summary of the method: as §2
[35] = Acute Toxicity in C57BL/6 mouse lung assessed as tissue damage up to 2000 mg/kg, ig after 14 days by microscopic analysis; format: organism-based; conditions: in vivo, po, 336 h; summary of the method: as §2

Chain of 3',5'-cyclic-AMP phosphodiesterase 4D (Q08499 whole entry, the tested form may be a part): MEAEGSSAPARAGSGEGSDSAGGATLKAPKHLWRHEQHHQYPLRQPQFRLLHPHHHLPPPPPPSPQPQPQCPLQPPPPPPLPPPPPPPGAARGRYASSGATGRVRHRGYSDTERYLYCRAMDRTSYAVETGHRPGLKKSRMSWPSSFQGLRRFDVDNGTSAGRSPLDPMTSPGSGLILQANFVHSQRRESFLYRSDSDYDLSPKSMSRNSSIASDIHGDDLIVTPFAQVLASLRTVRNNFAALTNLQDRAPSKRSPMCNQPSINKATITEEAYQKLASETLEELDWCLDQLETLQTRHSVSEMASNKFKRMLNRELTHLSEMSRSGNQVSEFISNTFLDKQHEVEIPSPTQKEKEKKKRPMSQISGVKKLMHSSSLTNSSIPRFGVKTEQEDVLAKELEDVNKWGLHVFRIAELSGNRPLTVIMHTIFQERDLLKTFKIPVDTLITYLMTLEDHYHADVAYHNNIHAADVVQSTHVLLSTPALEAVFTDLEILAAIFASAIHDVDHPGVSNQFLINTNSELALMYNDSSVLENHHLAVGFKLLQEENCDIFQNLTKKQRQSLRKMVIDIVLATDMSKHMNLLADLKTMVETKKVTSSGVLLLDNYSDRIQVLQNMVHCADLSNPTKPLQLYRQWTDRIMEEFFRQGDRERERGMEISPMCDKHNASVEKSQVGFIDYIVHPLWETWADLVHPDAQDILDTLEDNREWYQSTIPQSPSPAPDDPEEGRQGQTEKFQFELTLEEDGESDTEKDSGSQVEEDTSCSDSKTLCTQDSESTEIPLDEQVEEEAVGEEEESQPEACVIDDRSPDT

## Cl.O=C(Nc1ccc(O)c2ncccc12)c1ccc(OC(F)F)c(OCC2CC2)c1
Mus musculus [1]
  Activity: 12.5%
[2]
  Activity: Non-Toxic
Mus musculus [3]
  Time: 6.8 s
[4]
  Activity: 0.6 equiv
Mus musculus [5]
  Activity: 18.7%
In vitro [6]
  half-life: 1.5 h
[7]
  Activity: Non-Toxic
In vitro [8]
  Papp at 10 h, 100 ug/ml: 12.9 ×10⁻⁶ cm/s
Mus musculus [9]
  Activity: 7.9%
[10]
  Activity: Non-Toxic
[11]
  Activity: Active
SH-SY5Y [12]
  Activity: Non-Toxic
[13]
  Activity: Active
SH-SY5Y [14]
  Activity: Dose-dependent effect
Mus musculus [15]
  Activity: 15 cm/s
[16]
  Activity: Non-Toxic
[17]
  Activity: Active
[18]
  Activity: Active
Mus musculus [19]
  Activity: 19 cm
Mus musculus [20]
  Activity: Active
Mus musculus [21]
  Activity: Active
[22]
  Activity: Non-Toxic
[23]
  Activity: Non-Toxic
[24]
  Activity: Non-Toxic
[25]
  Activity: Non-Toxic
[26]
  K: 0.00767 min⁻¹
[27]
  Activity: Non-Toxic
[28]
  Activity: Active
[29]
  Activity: Non-Toxic
[30]
  IC50: 0.399 µM
[31]
  Activity: Non-Toxic
[32]
  Activity: Active
[33]
  Activity: Non-Toxic
[34]
  Activity: Non-Toxic
[35]
  Activity: Non-Toxic
